Measured values published in ChEMBL document CHEMBL4138139, “Discovery of VU6005649, a CNS Penetrant mGlu7/8 Receptor PAM Derived from a Series of Pyrazolo[1,5-a]pyrimidines” (ACS Med Chem Lett, 2017).

Experiments:
[1] = molecular target: Muscarinic acetylcholine receptor M1 (Homo sapiens) (UniProt P11229); assay: Displacement of [3H] N-methylscopolamine from recombinant human M1 receptor expressed in CHOK1 cell membranes at 10 uM after 120 mins by scintillation counting method relative to control
How it was run: (§1)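 Single-concentration screen at 10 μM in an outsourced profiling panel of 68 GPCRs, ion channels and transporters. Activity read out as percent inhibition of specific radioligand binding.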

[2] = molecular target: D(3) dopamine receptor (Homo sapiens) (UniProt P35462); assay: Displacement of [3H] spiperone from recombinant human D3 receptor expressed in CHO cell membranes at 10 uM after 120 mins by scintillation counting method relative to control
How it was run: (§2)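 Single-concentration screen at 10 μM within a commercial lead-profiling panel of 68 GPCRs, ion channels and transporters. Activity read as percent inhibition of specific radioligand binding to each target.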

[3] = molecular target: Alpha-1B adrenergic receptor (Rattus norvegicus) (UniProt P15823); assay: Displacement of [3H] prazosin from Wistar rat alpha1b receptor at 10 uM measured after 60 mins by scintillation counting method relative to control; how it was run: as §1
[4] = molecular target: T1, Metabotropic glutamate receptor 6 (Homo sapiens, UniProt O15303); assay: Positive allosteric modulation of human mGlu6 receptor expressed in HEK cells assessed as increase in glutamate-induced calcium flux incubated for 142 secs followed by glutamate addition measured after 120 secs by Fluo4-AM dye based fluorescence assay; type: functional, cell-based
T1 sequence (O15303 whole entry): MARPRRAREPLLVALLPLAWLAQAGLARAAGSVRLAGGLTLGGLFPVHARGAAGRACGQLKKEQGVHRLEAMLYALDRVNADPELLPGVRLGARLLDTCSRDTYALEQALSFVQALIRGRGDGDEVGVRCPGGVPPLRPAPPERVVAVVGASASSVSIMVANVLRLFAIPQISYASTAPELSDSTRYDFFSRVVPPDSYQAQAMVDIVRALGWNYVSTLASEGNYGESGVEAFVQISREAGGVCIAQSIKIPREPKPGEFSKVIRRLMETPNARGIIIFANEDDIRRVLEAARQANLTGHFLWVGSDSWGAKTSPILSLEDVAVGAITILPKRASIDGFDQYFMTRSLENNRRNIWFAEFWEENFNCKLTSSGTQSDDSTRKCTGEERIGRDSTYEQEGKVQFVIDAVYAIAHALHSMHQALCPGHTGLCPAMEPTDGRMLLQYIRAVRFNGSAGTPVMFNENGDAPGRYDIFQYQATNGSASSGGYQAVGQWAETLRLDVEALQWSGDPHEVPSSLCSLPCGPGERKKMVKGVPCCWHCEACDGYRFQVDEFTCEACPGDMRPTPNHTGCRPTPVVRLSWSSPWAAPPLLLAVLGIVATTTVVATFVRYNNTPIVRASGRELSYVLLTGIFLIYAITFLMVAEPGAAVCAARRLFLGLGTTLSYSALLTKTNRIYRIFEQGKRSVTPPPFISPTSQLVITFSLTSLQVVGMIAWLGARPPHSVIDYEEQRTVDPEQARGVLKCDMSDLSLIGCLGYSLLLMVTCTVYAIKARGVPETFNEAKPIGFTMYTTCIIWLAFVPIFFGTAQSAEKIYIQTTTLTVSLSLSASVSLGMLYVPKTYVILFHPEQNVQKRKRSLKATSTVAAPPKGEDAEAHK

[5] = species: Rattus norvegicus; assay: Displacement of [125I] triiodothyronine from thyroid hormone receptor in Sprague-Dawley rat liver membranes at 10 uM after 18 hrs by scintillation counting method relative to control; type: cell membranes; conditions: Membrane; how it was run: as §1
[6] = species: Mus musculus; assay: Displacement of [3H] PDBu from phorbol ester receptor in ICR mouse brain membranes at 10 uM after 60 mins by scintillation counting method relative to control; type: cell membranes; conditions: Membrane; how it was run: as §1
[7] = species: Homo sapiens; assay: Displacement of [3H] spiperone from recombinant human D4.2 receptor expressed in CHOK1 cell membranes at 10 uM after 120 mins by scintillation counting method relative to control; how it was run: as §2
[8] = molecular target: Kappa-type opioid receptor (Homo sapiens) (UniProt P41145); assay: Displacement of [3H] diprenorphine from recombinant human kappa opioid receptor expressed in HEK293 cell membranes at 10 uM after 60 mins by scintillation counting method relative to control; how it was run: as §1
Kappa-type opioid receptor (Homo sapiens), sequence (P41145 whole entry): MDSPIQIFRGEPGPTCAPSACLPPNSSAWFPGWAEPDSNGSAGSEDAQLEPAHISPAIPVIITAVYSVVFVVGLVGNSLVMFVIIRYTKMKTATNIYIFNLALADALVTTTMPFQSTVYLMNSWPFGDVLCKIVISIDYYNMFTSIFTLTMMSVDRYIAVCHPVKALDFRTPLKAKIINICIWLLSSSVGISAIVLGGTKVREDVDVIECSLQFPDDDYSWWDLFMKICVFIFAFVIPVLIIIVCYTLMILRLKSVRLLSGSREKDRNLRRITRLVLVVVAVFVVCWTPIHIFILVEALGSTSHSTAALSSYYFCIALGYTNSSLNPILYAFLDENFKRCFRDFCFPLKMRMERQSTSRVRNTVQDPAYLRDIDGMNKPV

[9] = species: Mesocricetus auratus; assay: Displacement of [3H] glyburide from KATP in syrian hamster HIT-T15 cell membranes at 10 uM after 120 mins by scintillation counting method relative to control; how it was run: as §1
[10] = molecular target: Prostaglandin E2 receptor EP4 subtype (Homo sapiens) (UniProt P35408); assay: Displacement of [3H] prostaglandin E2 from recombinant human EP4 receptor expressed in rat Chem1 cell membranes at 10 uM measured after 120 mins by scintillation counting method relative to control; how it was run: as §1
[11] = molecular target: Endothelin receptor type B (Homo sapiens) (UniProt P24530); assay: Displacement of [125I] endothelin-1 from recombinant human ETB receptor expressed in CHOK1 cell membranes at 10 uM after 120 mins by scintillation counting method relative to control; how it was run: as §1
Endothelin receptor type B (Homo sapiens), sequence (P24530 whole entry): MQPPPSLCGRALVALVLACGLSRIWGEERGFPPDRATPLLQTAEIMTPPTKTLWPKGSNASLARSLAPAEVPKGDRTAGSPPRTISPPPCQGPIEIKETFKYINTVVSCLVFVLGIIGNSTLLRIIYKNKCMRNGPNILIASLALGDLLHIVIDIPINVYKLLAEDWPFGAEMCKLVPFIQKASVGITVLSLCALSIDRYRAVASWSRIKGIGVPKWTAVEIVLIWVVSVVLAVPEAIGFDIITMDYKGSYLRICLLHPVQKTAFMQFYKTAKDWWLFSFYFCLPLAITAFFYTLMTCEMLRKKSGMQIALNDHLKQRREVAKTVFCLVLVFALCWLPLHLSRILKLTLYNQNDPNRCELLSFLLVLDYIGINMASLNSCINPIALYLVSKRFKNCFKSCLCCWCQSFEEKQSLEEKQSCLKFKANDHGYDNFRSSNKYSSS

[12] = molecular target: Metabotropic glutamate receptor 3 (Rattus norvegicus, UniProt P31422); assay: Negative allosteric modulation of rat mGlu3 receptor expressed in HEK cells harboring GIRK channel assessed as decrease in glutamate-induced thallium flux incubated for 142 secs followed by glutamate addition measured after 120 secs by Fluo4-AM dye based fluorescence assay; type: functional, cell-based
[13] = molecular target: Endothelin-1 receptor (Homo sapiens) (UniProt P25101); assay: Displacement of [125I] endothelin-1 from recombinant human ETA receptor expressed in CHOK1 cell membranes at 10 uM after 120 mins by scintillation counting method relative to control; how it was run: as §1
Endothelin-1 receptor (Homo sapiens), sequence (P25101 whole entry): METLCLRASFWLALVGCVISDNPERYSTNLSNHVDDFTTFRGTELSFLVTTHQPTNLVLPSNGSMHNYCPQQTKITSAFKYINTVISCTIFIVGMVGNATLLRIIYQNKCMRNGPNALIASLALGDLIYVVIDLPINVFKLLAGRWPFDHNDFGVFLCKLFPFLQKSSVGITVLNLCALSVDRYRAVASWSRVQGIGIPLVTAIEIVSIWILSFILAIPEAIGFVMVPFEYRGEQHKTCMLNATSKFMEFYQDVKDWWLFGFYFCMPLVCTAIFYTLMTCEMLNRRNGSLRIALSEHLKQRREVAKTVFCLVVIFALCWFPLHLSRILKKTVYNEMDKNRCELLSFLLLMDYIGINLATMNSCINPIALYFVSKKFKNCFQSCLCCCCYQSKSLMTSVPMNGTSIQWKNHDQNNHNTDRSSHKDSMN

[14] = molecular target: Sodium-dependent dopamine transporter (Homo sapiens) (UniProt Q01959); assay: Displacement of [125I] RTI-55 from full length human recombinant DAT expressed in CHO cell membranes at 10 uM after 180 mins by scintillation counting method relative to control; how it was run: as §1
Sodium-dependent dopamine transporter (Homo sapiens), sequence (Q01959 whole entry): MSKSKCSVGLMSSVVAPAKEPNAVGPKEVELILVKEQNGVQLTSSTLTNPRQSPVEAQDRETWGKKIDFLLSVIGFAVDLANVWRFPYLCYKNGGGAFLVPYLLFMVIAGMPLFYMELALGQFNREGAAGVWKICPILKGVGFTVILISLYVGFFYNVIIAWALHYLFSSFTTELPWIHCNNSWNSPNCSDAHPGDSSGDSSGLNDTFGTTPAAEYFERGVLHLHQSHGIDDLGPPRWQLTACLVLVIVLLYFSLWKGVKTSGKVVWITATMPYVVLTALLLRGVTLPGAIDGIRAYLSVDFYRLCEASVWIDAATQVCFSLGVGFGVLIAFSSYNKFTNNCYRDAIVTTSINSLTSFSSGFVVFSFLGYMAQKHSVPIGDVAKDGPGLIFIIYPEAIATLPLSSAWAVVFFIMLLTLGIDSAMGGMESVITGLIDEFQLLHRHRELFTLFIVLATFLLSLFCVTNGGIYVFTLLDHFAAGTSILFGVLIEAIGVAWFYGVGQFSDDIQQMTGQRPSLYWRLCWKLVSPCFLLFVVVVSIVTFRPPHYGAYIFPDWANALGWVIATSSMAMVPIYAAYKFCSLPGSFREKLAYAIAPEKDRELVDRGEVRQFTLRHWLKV

[15] = molecular target: Melatonin receptor type 1A (Homo sapiens) (UniProt P48039); assay: Inhibition of human MT1 receptor at 10 uM relative to control; how it was run: as §2
[16] = molecular target: Metabotropic glutamate receptor 5 (Rattus norvegicus, UniProt P31424); assay: Positive allosteric modulation of rat mGlu5 receptor expressed in HEK cells assessed as increase in glutamate-induced calcium flux incubated for 142 secs followed by glutamate addition measured after 120 secs by Fluo4-AM dye based fluorescence assay; type: functional, cell-based
Metabotropic glutamate receptor 5, sequence (P31424 whole entry): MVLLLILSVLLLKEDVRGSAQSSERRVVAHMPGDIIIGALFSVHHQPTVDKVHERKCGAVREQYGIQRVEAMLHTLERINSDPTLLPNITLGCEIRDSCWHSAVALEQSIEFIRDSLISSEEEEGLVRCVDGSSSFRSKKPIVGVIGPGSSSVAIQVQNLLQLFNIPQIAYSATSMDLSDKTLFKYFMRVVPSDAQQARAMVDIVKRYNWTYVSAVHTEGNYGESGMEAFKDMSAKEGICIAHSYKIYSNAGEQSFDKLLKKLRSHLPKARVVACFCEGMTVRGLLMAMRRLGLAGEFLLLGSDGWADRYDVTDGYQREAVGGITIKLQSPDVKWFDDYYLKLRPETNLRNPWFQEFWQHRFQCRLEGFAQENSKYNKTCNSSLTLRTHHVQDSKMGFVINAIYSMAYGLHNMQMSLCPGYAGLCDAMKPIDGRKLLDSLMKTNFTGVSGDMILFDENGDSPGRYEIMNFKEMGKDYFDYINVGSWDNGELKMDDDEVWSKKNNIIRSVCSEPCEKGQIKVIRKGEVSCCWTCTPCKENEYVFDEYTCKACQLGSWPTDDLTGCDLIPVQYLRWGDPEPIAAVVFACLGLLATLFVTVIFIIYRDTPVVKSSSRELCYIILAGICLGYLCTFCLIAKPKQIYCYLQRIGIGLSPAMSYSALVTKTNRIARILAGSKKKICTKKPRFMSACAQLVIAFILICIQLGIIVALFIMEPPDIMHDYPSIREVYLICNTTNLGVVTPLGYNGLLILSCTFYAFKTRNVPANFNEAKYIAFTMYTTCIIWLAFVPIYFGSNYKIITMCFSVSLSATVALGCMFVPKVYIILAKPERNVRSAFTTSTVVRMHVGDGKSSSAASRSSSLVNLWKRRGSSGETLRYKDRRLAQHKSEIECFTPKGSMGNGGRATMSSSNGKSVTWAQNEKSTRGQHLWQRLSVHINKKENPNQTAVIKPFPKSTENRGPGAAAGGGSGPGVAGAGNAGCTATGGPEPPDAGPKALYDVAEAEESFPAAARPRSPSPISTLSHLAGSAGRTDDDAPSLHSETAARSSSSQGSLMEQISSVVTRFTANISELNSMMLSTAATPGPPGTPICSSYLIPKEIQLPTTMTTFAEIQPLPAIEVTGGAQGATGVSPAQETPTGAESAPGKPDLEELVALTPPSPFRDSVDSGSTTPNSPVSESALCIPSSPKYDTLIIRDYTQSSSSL

[17] = molecular target: 5-hydroxytryptamine receptor 3A (Homo sapiens) (UniProt P46098); assay: Displacement of [3H] GR-65630 from full length human recombinant 5-HT3 receptor expressed in HEK293 cell membranes at 10 uM after 60 mins by scintillation counting method relative to control; how it was run: as §1
5-hydroxytryptamine receptor 3A (Homo sapiens), sequence (P46098 whole entry): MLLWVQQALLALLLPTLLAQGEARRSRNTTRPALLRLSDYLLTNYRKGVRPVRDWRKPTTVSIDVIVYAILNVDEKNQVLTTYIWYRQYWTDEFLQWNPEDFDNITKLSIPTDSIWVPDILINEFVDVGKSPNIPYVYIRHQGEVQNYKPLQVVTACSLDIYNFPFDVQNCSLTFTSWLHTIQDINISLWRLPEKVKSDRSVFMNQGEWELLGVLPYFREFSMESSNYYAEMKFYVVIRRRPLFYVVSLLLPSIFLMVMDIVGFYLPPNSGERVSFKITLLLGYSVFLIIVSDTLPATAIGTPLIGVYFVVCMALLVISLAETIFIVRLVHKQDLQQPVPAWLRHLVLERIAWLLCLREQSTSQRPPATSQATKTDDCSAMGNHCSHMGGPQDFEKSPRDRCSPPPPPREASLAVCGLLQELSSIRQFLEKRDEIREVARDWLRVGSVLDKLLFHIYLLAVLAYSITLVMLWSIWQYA

[18] = molecular target: Androgen receptor (Homo sapiens) (UniProt P10275); assay: Displacement of [3H] methyltrienolone from androgen receptor in human LNCAP cells at 10 uM after 20 hrs by scintillation counting method relative to control; type: cell-based
[19] = molecular target: T1, Metabotropic glutamate receptor 6; assay: Negative allosteric modulation of human mGlu6 receptor expressed in HEK cells harboring GIRK channel assessed as decrease in glutamate-induced thallium flux incubated for 142 secs followed by glutamate addition measured after 120 secs by Fluo4-AM dye based fluorescence assay; type: functional, cell-based
[20] = molecular target: Beta-2 adrenergic receptor (Homo sapiens) (UniProt P07550); assay: Displacement of [3H] CGP-12177 from recombinant human beta2 receptor expressed in CHO cell membranes co-expressing human NBR1 at 10 uM after 60 mins by scintillation counting method relative to control; how it was run: as §1
Beta-2 adrenergic receptor (Homo sapiens), sequence (P07550 whole entry, looked up): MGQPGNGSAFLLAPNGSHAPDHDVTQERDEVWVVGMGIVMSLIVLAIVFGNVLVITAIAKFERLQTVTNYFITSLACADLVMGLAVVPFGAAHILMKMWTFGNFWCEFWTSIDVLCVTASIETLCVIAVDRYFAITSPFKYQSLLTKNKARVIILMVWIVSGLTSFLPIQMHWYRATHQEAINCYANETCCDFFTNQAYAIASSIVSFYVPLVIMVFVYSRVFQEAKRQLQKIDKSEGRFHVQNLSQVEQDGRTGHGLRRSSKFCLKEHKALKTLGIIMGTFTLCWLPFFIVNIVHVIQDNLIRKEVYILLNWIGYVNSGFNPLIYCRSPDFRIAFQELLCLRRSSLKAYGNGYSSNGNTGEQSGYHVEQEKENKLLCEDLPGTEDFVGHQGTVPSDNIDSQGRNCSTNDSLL

[21] = species: Rattus norvegicus; assay: Displacement of [3H] muscimol from Wistar rat central GABAA at 10 uM measured after 10 mins by scintillation counting method relative to control; how it was run: as §1
[22] = species: Rattus norvegicus; assay: Time at which total brain concentration stays above in vitro mGlu7 EC50 in rat; type: ADME, organism-based; conditions: in vivo
[23] = molecular target: Cytochrome P450 2D6 (Homo sapiens, UniProt P10635); assay: Inhibition of CYP2D6 in human liver microsomes using dextromethorphan as substrate preincubated for 15 mins followed by NADPH addition measured after 8 mins by LC-MS/MS analysis; type: ADME
[24] = molecular target: Cannabinoid receptor 1 (Homo sapiens) (UniProt P21554); assay: Displacement of [3H] SR141716A from recombinant human CB1 receptor expressed in rat Chem1 cell membranes at 10 uM measured after 90 mins by scintillation counting method relative to control; how it was run: as §1
[25] = molecular target: B2 bradykinin receptor (Homo sapiens) (UniProt P30411); assay: Displacement of [3H] bradykinin from recombinant human bradykinin B2 receptor expressed in rat Chem1 cell membranes at 10 uM measured after 60 mins by scintillation counting method relative to control; how it was run: as §1
[26] = molecular target: Cytochrome P450 2C9 (Homo sapiens, UniProt P11712); assay: Inhibition of CYP2C9 in human liver microsomes using diclofenac as substrate preincubated for 15 mins followed by NADPH addition measured after 8 mins by LC-MS/MS analysis; type: ADME
[27] = molecular target: Neuropeptide Y receptor type 2 (Homo sapiens) (UniProt P49146); assay: Displacement of [125I] Peptide YY from Y2 receptor in human KAN-TS cell membrane at 10 uM after 120 mins by scintillation counting method relative to control; type: cell membranes; how it was run: as §1
[28] = tested on: Mus musculus; assay: Toxicity in wild-type C57/B6 mouse assessed as sedation at 50 mg/kg, ip; type: organism-based; conditions: in vivo

SMILES: COc1ccc(-c2c(C)nn3c(C(F)(F)F)cc(C)nc23)c(F)c1F
- inhibition [1]: < 50%
- inhibition [2]: < 50%
- inhibition [3]: < 50%
- EC50 [4]: > 10 µM
- inhibition [5]: < 50%
- inhibition [6]: < 50%
- inhibition [7]: < 50%
- inhibition [8]: < 50%
- inhibition [9]: < 50%
- inhibition [10]: < 50%
- inhibition [11]: < 50%
- IC50 [12]: > 10 µM
- inhibition [13]: < 50%
- inhibition [14]: < 50%
- inhibition [15]: < 50%
- EC50 [16]: > 10 µM
- inhibition [17]: < 50%
- inhibition [18]: < 50%
- IC50 [19]: > 10 µM
- inhibition [20]: < 50%
- inhibition [21]: < 50%
- Time [22]: 2 h
- IC50 [23]: > 30 µM
- inhibition [24]: < 50%
- inhibition [25]: < 50%
- IC50 [26]: 24.7 µM
- inhibition [27]: < 50%
- Activity [28]: Toxic
